Experimental data reported in paper PMC6896334 (Cell reports, 2019).

Legend:
Id1 crystals = molecular target: T1, Id1 crystals (Mus musculus, UniProt P20067); test: Exposure of Id1 crystals to compound; conditions: DMSO alone had no such effect
T1 sequence (P20067 51-104): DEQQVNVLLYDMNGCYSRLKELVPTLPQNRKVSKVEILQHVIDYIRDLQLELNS
How it was run: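 Mouse Id1 (residues 51–104) crystals grown by hanging-drop vapour diffusion at 4°C. Protein at 2.8 mg/mL (20 mM Tris pH 8.0, 0.25 M NaCl, 5 mM DTT) was mixed 1:1 with reservoir of 0.1 M sodium citrate pH 6.5, 0.2 M magnesium acetate and 10% PEG8000.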

Id1 (59–104) = molecular target: T2, Id1 (59–104) (Mus musculus, UniProt P20067); test: UV crosslinking of AGX51-XL2 to purified Id1 and mass spectrometry; format: binding; conditions: 10-fold excess of AGX51
T2 sequence (P20067 59-104): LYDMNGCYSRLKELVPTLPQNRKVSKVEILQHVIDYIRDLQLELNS
How it was run: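 Purified Id1 (aa 59–104, 1 µg) was mixed in the dark with 19.7 ng of a benzophenone photoreactive test-compound analog in DMSO and UV-irradiated for 20 min, with a no-UV control. Samples were run in the dark on a 15% denaturing gel and silver stained. Bands were excised for mass spectrometry.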

HUVECs = test: HUVEC cell growth; format: cell-based, human; conditions: 20 μM, 5 days
How it was run: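 HUVECs seeded at 38,000 cells per 24-well well, in triplicate for each time point, with 20 µM test compound or DMSO. Viable cells were counted by trypan blue exclusion on days 1, 3 and 5 after seeding.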

[1] = molecular target: T3, NanoLuc luciferase ID1 fusion protein (Homo sapiens, UniProt P41134); test: NanoBRET target engagement assay in permeabilized 293T cells; format: binding; conditions: 2 μM AGX51 tracer, 0–60 μM competitor, 50 μg/mL digitonin
T3 sequence (P41134 1-155): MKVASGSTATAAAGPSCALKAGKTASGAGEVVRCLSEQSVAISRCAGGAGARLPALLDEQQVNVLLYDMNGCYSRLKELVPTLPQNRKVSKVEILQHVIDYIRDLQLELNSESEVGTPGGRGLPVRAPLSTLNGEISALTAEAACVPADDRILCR
How it was run: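 293T cells transfected with an N-terminal NanoLuc–ID1 fusion construct and plated 24 h later. Cells received 2 µM fluorescent tracer plus 0–60 µM competitor, then were permeabilised with digitonin (50 µg/mL). NanoBRET Nano-Glo substrate was added and the BRET ratio read, following the kit protocol for intracellular target engagement.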

E47 = molecular target: T4, E47 (Homo sapiens, UniProt P15923); test: Circular dichroism; format: binding; conditions: AGX51 0, 10, 20, 50 μM
T4 sequence (P15923 1-651 isoform P15923-2): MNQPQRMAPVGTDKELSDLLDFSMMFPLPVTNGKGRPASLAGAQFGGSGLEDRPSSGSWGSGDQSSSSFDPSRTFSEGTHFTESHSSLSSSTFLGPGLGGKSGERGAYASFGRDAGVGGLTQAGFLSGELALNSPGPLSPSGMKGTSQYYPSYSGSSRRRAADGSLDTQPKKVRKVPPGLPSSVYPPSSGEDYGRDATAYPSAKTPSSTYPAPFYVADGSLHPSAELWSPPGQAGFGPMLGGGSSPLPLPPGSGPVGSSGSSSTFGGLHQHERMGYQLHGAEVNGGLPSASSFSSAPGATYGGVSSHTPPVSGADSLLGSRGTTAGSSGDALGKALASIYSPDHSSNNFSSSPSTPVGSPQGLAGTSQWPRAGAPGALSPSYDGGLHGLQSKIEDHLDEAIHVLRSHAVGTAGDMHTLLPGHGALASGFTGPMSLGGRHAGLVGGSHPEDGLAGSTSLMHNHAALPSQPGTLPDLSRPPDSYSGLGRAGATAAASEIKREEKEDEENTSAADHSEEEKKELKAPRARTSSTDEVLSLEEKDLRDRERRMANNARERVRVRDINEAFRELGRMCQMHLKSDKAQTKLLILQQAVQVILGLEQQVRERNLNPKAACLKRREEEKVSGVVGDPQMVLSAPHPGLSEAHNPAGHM

[2] = 14-day toxicity study, i.p. dosing; format: in vivo, mouse; conditions: mice, 60 mg/kg i.p. bid, 14 days
How it was run: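 Mice given the test compound or vehicle (70% DMSO in water) i.p. at 60 mg/kg twice daily for 14 consecutive days. They were sacrificed 24 h after the last dose for gross and complete necropsy and clinical pathology. Clinical chemistry covered BUN, creatinine, ALP, ALT, AST, GGT, bilirubin, total protein, albumin, globulin, phosphorus, glucose, cholesterol, calcium, sodium, potassium and chloride.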

CCC(=O)N(CCC(c1ccc2c(c1)OCO2)c1ccccc1OC)Cc1ccccc1 (stereo not drawn) [AGX51, N-(3-(benzo[d][1,3]dioxol-5-yl)-3-(2-methoxyphenyl)propyl)-N-benzylpropionamide]
effect on Id1 crystals (Id1 crystals): the crystals melted
AGX51-XL2 binding to Id1 in the presence of competitor (Id1 (59–104)): significant decrease in AGX51-XL2 binding to Id1
cell viability / growth (HUVECs): reduced cell viability
competition with the AGX51 tracer (BRET ratio) [1]: able to compete the AGX51 tracer
interaction with E47 (CD) (E47): no evidence of an interaction
clinical chemistry parameters and hematology [2]: within normal limits
gross necropsy and histopathological evaluation of all major organs [2]: No abnormal findings
mortality or morbidity [2]: no mortality or morbidity was observed
weight loss [2]: no significant weight loss
